Experiment [1] deals with T1, APN in rat brain membranes (Rattus norvegicus, UniProt P15684).
T1 sequence (P15684 1-965): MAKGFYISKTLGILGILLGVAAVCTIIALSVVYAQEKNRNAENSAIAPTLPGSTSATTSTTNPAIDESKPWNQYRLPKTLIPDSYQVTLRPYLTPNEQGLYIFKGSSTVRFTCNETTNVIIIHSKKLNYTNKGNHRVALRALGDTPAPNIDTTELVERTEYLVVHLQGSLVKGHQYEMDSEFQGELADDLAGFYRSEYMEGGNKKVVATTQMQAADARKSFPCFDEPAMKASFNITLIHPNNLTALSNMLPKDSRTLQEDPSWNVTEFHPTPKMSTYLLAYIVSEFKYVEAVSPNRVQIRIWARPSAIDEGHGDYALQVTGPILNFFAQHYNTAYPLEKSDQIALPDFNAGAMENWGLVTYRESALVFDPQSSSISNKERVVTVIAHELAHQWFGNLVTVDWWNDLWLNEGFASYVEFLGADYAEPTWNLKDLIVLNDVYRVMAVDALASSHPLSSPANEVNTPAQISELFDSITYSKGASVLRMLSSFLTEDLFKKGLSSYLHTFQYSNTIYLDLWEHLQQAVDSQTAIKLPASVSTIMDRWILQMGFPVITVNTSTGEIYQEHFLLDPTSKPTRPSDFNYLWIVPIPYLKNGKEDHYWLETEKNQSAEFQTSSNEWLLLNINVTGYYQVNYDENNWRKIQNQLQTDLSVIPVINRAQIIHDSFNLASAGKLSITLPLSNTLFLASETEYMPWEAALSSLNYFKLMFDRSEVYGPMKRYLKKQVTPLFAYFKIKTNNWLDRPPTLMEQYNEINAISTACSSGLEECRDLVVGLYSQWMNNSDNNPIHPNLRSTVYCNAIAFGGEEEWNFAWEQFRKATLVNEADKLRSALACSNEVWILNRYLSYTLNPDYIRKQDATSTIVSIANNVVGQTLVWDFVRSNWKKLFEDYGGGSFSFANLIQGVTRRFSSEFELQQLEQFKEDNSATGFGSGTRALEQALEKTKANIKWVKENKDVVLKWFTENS
The experiment can be described thus: Competition with [125I]RB 129 binding on rat brain membranes. The settings on record: for inhibition of specific [125I]RB 129 binding (qualitative): rat brain membranes.

For a further experiment, the target named is pure porcine APN. The settings on record: read-out: K i in enzymatic studies; cited from earlier work.
Experiment [2] has as its target T2, recombinant pig APN (Sus scrofa, UniProt P15145).
T2 sequence (P15145 1-963): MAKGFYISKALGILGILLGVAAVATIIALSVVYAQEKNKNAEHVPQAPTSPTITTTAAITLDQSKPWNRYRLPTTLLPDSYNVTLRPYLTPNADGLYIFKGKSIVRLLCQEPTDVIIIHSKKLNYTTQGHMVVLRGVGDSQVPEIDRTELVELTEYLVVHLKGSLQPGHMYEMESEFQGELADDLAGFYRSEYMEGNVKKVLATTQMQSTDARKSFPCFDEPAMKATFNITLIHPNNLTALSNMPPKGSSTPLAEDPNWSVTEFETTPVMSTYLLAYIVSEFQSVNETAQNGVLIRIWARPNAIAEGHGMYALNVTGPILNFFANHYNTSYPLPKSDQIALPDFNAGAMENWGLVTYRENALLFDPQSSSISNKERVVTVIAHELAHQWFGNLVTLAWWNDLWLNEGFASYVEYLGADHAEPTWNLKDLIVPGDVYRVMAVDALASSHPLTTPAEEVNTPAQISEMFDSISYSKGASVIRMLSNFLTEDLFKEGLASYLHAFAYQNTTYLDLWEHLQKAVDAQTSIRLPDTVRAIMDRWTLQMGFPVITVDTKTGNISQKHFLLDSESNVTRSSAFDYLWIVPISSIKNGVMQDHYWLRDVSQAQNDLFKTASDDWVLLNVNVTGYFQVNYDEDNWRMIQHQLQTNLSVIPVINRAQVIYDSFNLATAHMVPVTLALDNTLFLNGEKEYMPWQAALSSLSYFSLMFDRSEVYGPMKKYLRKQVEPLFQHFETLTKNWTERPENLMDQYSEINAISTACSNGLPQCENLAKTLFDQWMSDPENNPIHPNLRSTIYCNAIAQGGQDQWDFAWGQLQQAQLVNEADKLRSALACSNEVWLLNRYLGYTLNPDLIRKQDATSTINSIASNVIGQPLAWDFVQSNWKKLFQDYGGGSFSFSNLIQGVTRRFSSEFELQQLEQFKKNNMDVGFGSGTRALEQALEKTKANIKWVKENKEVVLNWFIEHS
The experiment is classed as binding. The note with it: transfected COS-7 cell membranes.

The target in experiment [3] is T1, APN in rat brain membranes. The experiment can be described thus: [125I]RB 129 kinetic and saturation binding to rat brain membranes. A digest of the protocol: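 Rat brain minus cerebellum homogenised in 50 mM Tris–HCl pH 7.4, spun at 1000×g then 100 000×g; pellet resuspended in buffer with 0.02% bacitracin, 0.4–0.6 mg protein/ml. Incubations at 35°C with thiorphan. Kinetics used 100 pM [125I]RB 129, with dissociation started by 1 μM unlabeled RB 129 after 120 min. Saturation ran 0.075–8 nM for 80 min. Nonspecific binding defined with 1 μM RB 129; bound ligand collected on GF/B filters.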

In experiment [4] the target is T2, recombinant pig APN. The experiment is classed as binding. In short, it runs like this: (§1)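 Pig APN cDNA, wild-type or E350A, in pcDNA3 was electroporated (50 μg per 10×10^6 cells) into COS-7 cells grown in DMEM with 10% FCS, then kept 48 h at 37°C. Membranes (100 000×g) were resuspended in 50 mM Tris–HCl pH 7.4 with 0.02% bacitracin, 50–100 μg protein/tube. Saturation used 0.075–8 nM [125I]RB 129 for 80 min at 35°C with thiorphan, 1 μM RB 129 for nonspecific binding, GF/B filtration and Scatchard analysis.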

For another experiment, the target named is T3, APN mutant E^350A (Sus scrofa, UniProt P15145, E350A).
T3 sequence (P15145 2-963 E350A): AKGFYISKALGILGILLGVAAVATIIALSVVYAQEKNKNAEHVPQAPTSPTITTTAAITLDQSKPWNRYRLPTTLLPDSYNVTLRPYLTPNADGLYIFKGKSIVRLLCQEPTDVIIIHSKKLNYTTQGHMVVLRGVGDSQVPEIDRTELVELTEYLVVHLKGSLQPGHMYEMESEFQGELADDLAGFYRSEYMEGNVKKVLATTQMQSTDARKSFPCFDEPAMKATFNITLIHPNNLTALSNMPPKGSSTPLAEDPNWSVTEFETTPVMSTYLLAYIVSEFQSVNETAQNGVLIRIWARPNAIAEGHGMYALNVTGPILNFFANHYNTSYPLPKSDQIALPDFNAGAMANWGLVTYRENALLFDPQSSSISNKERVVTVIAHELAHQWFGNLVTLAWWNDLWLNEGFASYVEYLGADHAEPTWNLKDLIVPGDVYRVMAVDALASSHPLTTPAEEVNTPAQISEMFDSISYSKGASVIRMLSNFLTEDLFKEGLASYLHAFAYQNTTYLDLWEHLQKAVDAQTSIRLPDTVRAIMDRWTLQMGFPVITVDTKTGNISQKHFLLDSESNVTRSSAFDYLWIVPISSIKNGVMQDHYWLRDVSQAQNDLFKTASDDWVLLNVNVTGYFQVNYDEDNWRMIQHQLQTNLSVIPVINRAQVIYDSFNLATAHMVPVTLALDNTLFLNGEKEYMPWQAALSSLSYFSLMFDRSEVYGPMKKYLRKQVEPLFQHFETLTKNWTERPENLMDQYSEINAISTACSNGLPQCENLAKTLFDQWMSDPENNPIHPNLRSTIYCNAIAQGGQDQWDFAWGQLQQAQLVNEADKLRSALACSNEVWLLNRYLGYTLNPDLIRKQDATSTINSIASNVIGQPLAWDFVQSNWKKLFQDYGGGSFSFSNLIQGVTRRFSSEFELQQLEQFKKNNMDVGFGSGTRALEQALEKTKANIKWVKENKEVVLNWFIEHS
The experiment in a line: [125I]RB 129 binding to mutated APN expressed in COS-7 cells. The note with it: E^350A mutated APN in COS-7 cells. Also on record: species or system pig. In short, it runs like this:
as §1

The target of the next experiment is NEP. The settings on record: read-out: K i for NEP; enzymatic assay; cited from earlier work.

The structures appear in SMILES notation. Where “and” joins values, the source holds several entries; their conditions need not be identical. Identical values can stand only once. Entries after “also recorded” stand apart in the source; their conditions may differ.

Consider `NC(CS)Cc1ccccc1` (stereo not shown) [Phe‐thiol], for which the “inhibition of specific [125I]RB 129 binding (qualitative)” value (from here on “inhibition of specific”) in experiment [1] is listed as “concentration‐dependent inhibition”. For the same molecule, the Ki on pure porcine APN is 12.1 nM.
As to `O=C(CC(Cc1ccccc1)C(=O)N[C@@H](Cc1ccccc1)C(=O)O)NO` (stereo partly shown) [RB 38A], the “fold lower affinity in rat brain binding versus enzymatic assay” value in experiment [1] (rat brain membrane K i vs enzymatic K i on porcine APN) is reported as “more than 10 fold”. Moreover, the “inhibition of specific” value (in experiment [1]; at recombinant pig APN [2]) was “concentration‐dependent inhibition” each time. The Ki at pure porcine APN was 120 nM.
For `C[C@H](N)P(=O)(O)C[C@@H](Cc1ccccc1)C(=O)N[C@@H](Cc1ccc(O)c([125I])c1)C(=O)O` [[^125I]RB 129, 2(S)‐benzyl‐3‐[hydroxy(1′(R)‐aminoethyl)phosphinyl]propanoyl‐L‐3‐[^125I]iodotyrosine], the “association rate constant, k +1” value in experiment [3] (100 pM ligand, 35°C, rat brain membranes) was determined as 1.58e+06 M⁻¹ s⁻¹. For the same molecule, the “incubation time to reach binding equilibrium” value in experiment [3] (100 pM, 35°C) was 80 min. Besides, the “specific binding at routine protein concentration” value (in experiment [3] (0.4–0.6 mg/ml rat brain membrane protein); on recombinant pig APN [4] (50–100 μg/ml recombinant APN protein)) was 80–98% throughout. Also, the “dissociation rate constant (k −1)” value in experiment [3] (dissociation initiated with 1 μM unlabeled RB 129, 35°C) amounted to 0.022 min⁻¹. In addition, the results for the “specific binding at the K d value” (in experiment [3] (rat brain homogenates); at recombinant pig APN [4] (recombinant APN in COS-7 cells)) were 95% and around 92%, respectively. For the same molecule, the “maximal capacity of binding sites (B max)” value in experiment [3] (saturation, rat brain homogenates) was 722±88 fmol/mg of protein and 722 fmol/mg of protein; on recombinant pig APN [4] (recombinant APN wild-type in COS-7 cells) it was 650±67 fmol/mg of protein. In addition, the “specific binding on mutated APN” value on APN mutant E^350A is listed as “No specific binding; also recorded: non‐measurable specific binding”.
For the molecule `C[C@H](N)P(=O)(O)C[C@@H](Cc1ccccc1)C(=O)N[C@@H](Cc1ccc(O)c(I)c1)C(=O)O` [RB 129, 2(S)‐benzyl‐3‐[hydroxy(1′(R)‐aminoethyl)phosphinyl]propanoyl‐L‐3‐iodotyrosine], the “inhibition of specific” value (in experiment [1]; at recombinant pig APN [2]) was “concentration‐dependent inhibition” each time. Further, the Ki on NEP is 23.6 nM.
